Measured values as given in ChEMBL document CHEMBL1165950, “Design and synthesis of new potent anticancer pyrazoles with high FLT3 kinase inhibitory selectivity” (Bioorg Med Chem, 2010).

Legend:
Assay type in all cases: functional
[1] = system: SK-MEL-5; assay: Cytotoxicity against human SK-MEL-5 cells assessed as cell growth at 10 uM after 48 hrs by sulforhodamine B assay; details: SK-MEL-5, 48 h, read-out: Activity
[2] = system: NCI/ADR-RES; assay: Cytotoxicity against human NCI/ADR-RES cells assessed as cell growth at 10 uM; details: read-out: Activity
In short: (§1)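 NCI-60 screen: cells grown in RPMI 1640 with 5% FBS and 2 mM L-glutamine, plated at 5000–40,000 cells/well according to doubling time, and preincubated 24 h at 37 °C, 5% CO2. The single 10 µM dose (DMSO stock) was added, then incubated 48 h. Cells were TCA-fixed and stained with 0.4% SRB, read at 515 nm, and growth % calculated against time-zero and control plates.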

[3] = system: UO-31; assay: Cytotoxicity against human UO31 cells assessed as cell growth at 10 uM; details: read-out: Activity; in short: as §1
[4] = system: 786-0; assay: Cytotoxicity against human 786-0 cells assessed as cell growth at 100 nM after 48 hrs by sulforhodamine B assay; details: 786-0, 48 h, read-out: Activity
In short: (§2)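 NCI-60 five-dose screen. Cells were grown in RPMI 1640 with 5% FBS and 2 mM L-glutamine, plated at 5000–40,000 cells/well and preincubated for 24 h. Time-zero plates were TCA-fixed. DMSO-solubilized drug was added at five concentrations (10-fold or ½-log serial dilutions) for 48 h at 37 °C, 5% CO2. Cells were TCA-fixed, stained with 0.4% SRB and read at 515 nm. Percent growth used time-zero, control and test absorbances.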

[5] = system: HOP-62; assay: Cytotoxicity against human HOP62 cells assessed as cell growth at 10 uM; details: read-out: Activity
In short: (§3)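 Single-dose NCI-60 screen at 10 µM. Cells were grown in RPMI 1640 with 5% FBS and 2 mM L-glutamine, then treated for 48 h at 37 °C. Protein was measured by SRB staining with absorbance at 515 nm. Percentage growth was recorded, and inhibition percentage was calculated as 100 minus growth percentage.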

[6] = system: NCI-H522; assay: Growth inhibition of human NCI-H522 cells after 48 hrs by sulforhodamine B assay; details: NCI-H522, 48 h; for CC50: read-out: LC50 (the source's name)
In short: (§4)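 NCI 60-cell screen, five-dose mode. Cells grown in RPMI 1640 with 5% FBS and 2 mM L-glutamine and plated at 5000-40,000 cells/well according to doubling time. After 24 h preincubation, a Tz plate was TCA-fixed. Five concentrations (10-fold or 1/2 log dilutions) were applied for 48 h at 37 °C. SRB staining read at 515 nm. IC50 taken from [(Ti-Tz)/(C-Tz)]×100 = 50.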

[7] = system: HT-29; assay: Cytotoxicity against human HT-29 cells assessed as cell growth at 1 uM after 48 hrs by sulforhodamine B assay; details: HT-29, 48 h, read-out: Activity
[8] = system: SK-OV-3; assay: Cytotoxicity against human SKOV3 cells assessed as cell growth at 10 uM after 48 hrs by sulforhodamine B assay; details: SK-OV-3, 48 h, read-out: Activity
[9] = system: NCI-H460; assay: Cytotoxicity against human NCI-H460 cells assessed as cell growth at 0.01 uM after 48 hrs by sulforhodamine B assay; details: NCI-H460, 48 h, read-out: Activity
[10] = system: UACC-62; assay: Cytotoxicity against human UACC62 cells assessed as cell growth at 0.001 uM after 48 hrs by sulforhodamine B assay; details: UACC-62, 48 h, read-out: Activity
[11] = system: SF-539; assay: Cytotoxicity against human SF539 cells assessed as cell growth at 10 uM; details: read-out: Activity; in short: as §1
[12] = system: DU-145; assay: Cytotoxicity against human DU145 cells assessed as cell growth at 1 uM after 48 hrs by sulforhodamine B assay; details: DU-145, 48 h, read-out: Activity
[13] = system: NCI-H322M; assay: Cytotoxicity against human NCI-H322M cells assessed as cell growth at 0.001 uM after 48 hrs by sulforhodamine B assay; details: read-out: Activity
[14] = system: SK-OV-3; assay: Growth inhibition of human SKOV3 cells after 48 hrs by sulforhodamine B assay; details: SK-OV-3, 48 h; for CC50: read-out: LC50 (the source's name); in short: as §4
[15] = system: LOX IMVI; assay: Cytotoxicity against human LOXIMVI cells assessed as cell growth at 1 uM after 48 hrs by sulforhodamine B assay; details: read-out: Activity
[16] = system: OVCAR-4; assay: Cytotoxicity against human OVCAR4 cells assessed as cell growth at 10 uM; details: read-out: Activity; in short: as §1
[17] = system: 786-0; assay: Cytotoxicity against human 786-0 cells assessed as cell growth at 0.01 uM after 48 hrs by sulforhodamine B assay; details: 786-0, 48 h, read-out: Activity; in short: as §2
[18] = system: A498; assay: Cytotoxicity against human A498 cells assessed as cell growth at 10 uM after 48 hrs by sulforhodamine B assay; details: A498, 48 h, read-out: Activity; in short: as §2
[19] = system: NCI-H522; assay: Cytotoxicity against human NCI-H522 cells assessed as cell growth at 0.01 uM after 48 hrs by sulforhodamine B assay; details: NCI-H522, 48 h, read-out: Activity
[20] = system: SNB-75; assay: Cytotoxicity against human SNB75 cells assessed as cell growth at 1 uM after 48 hrs by sulforhodamine B assay; details: SNB-75, 48 h, read-out: Activity
[21] = system: HOP-92; assay: Cytotoxicity against human HOP92 cells assessed as cell growth at 0.01 uM after 48 hrs by sulforhodamine B assay; details: HOP-92, 48 h, read-out: Activity
[22] = system: UACC-257; assay: Growth inhibition of human UACC257 cells after 48 hrs by sulforhodamine B assay; details: UACC-257, 48 h; for CC50: read-out: LC50 (the source's name); in short: as §4
[23] = system: NCI-H23; assay: Growth inhibition of human NCI-H23 cells after 48 hrs by sulforhodamine B assay; details: NCI-H23, 48 h; for CC50: read-out: LC50 (the source's name); in short: as §4
[24] = system: SF-268; assay: Cytotoxicity against human SF268 cells assessed as cell growth at 10 uM after 48 hrs by sulforhodamine B assay; details: SF-268, 48 h, read-out: Activity
[25] = system: BT-549; assay: Cytotoxicity against human BT549 cells assessed as cell growth at 10 uM; details: read-out: Activity; in short: as §3
[26] = system: DU-145; assay: Cytotoxicity against human DU145 cells assessed as cell growth at 10 uM after 48 hrs by sulforhodamine B assay; details: DU-145, 48 h, read-out: Activity
[27] = system: MDA-MB-468; assay: Cytotoxicity against human MDA-MB-468 cells assessed as cell growth at 0.001 uM after 48 hrs by sulforhodamine B assay; details: MDA-MB-468, 48 h, read-out: Activity
[28] = system: A498; assay: Cytotoxicity against human A498 cells assessed as cell growth at 10 uM; details: read-out: Activity; in short: as §3

## COc1cc(C)cc(-c2nn(CC#N)cc2-c2ccc(-c3cccc(C(C)=O)c3)nc2)c1
[1]
  growth at 10 µM: -75%
[2]
  growth at 10 µM: -25.8%
[3]
  growth at 10 µM: 33.8%
[4]
  growth at 0.1 µM: 92%
[5]
  growth at 10 µM: 32.1%
[6]
  GI50: 1.64 µM
  TGI: 6.72 µM
  CC50: > 100 µM
[7]
  growth at 1 µM: 4%
[8]
  growth at 10 µM: -36%
[9]
  growth at 0.01 µM: 104%
[10]
  growth at 0.001 µM: 94%
[11]
  growth at 10 µM: 5.94%
[12]
  growth at 1 µM: -38%
[13]
  growth at 0.001 µM: 94%
[14]
  GI50: 3.13 µM
  TGI: 9.1 µM
  CC50: > 100 µM
[15]
  growth at 1 µM: 23%
[16]
  growth at 10 µM: 31.7%
[17]
  growth at 0.01 µM: 97%
[18]
  growth at 10 µM: -55%
[19]
  growth at 0.01 µM: 82%
[20]
  growth at 1 µM: -20%
[21]
  growth at 0.01 µM: 80%
[22]
  GI50: 3.61 µM
  TGI: > 100 µM
  CC50: > 100 µM
[23]
  GI50: 3.45 µM
  TGI: 84 µM
  CC50: > 100 µM
[24]
  growth at 10 µM: -2%
[25]
  growth at 10 µM: 25.4%
[26]
  growth at 10 µM: -48%
[27]
  growth at 0.001 µM: 83%
[28]
  growth at 10 µM: 19.7%

## COc1cc(C)cc(-c2c(-c3ccnc(-c4ccc(C(C)=O)cc4)c3)cnn2CC#N)c1
[1]
  growth at 10 µM: -35%
[2]
  growth at 10 µM: 60.1%
[3]
  growth at 10 µM: 57.4%
[4]
  growth at 0.1 µM: 88%
[5]
  growth at 10 µM: 78.1%
[6]
  GI50: 1.93 µM
  TGI: 6.96 µM
  CC50: > 100 µM
[7]
  growth at 1 µM: 7%
[8]
  growth at 10 µM: 27%
[9]
  growth at 0.01 µM: 98%
[10]
  growth at 0.001 µM: 93%
[11]
  growth at 10 µM: 59.9%
[12]
  growth at 1 µM: 16%
[13]
  growth at 0.001 µM: 102%
[14]
  GI50: 4.22 µM
  TGI: > 100 µM
  CC50: > 100 µM
[15]
  growth at 1 µM: 19%
[16]
  growth at 10 µM: 80.2%
[17]
  growth at 0.01 µM: 98%
[18]
  growth at 10 µM: 27%
[19]
  growth at 0.01 µM: 81%
[20]
  growth at 1 µM: -5%
[21]
  growth at 0.01 µM: 69%
[22]
  GI50: 5.24 µM
  TGI: > 100 µM
  CC50: > 100 µM
[23]
  GI50: 3.9 µM
  TGI: > 100 µM
  CC50: > 100 µM
[24]
  growth at 10 µM: 23%
[25]
  growth at 10 µM: 60%
[26]
  growth at 10 µM: 15%
[27]
  growth at 0.001 µM: 92%
[28]
  growth at 10 µM: 83%
